Source: ChEMBL document CHEMBL1811909, “Synthesis and antiproliferative activity of novel 2-aryl-4-benzoyl-imidazole derivatives targeting tubulin polymerization” (Bioorg Med Chem, 2011)
Calls of active or inactive are those of the source. The calls are words filed in the database; no cut-off is given here.

Legend:
DU-145 [1] = assay: Antiproliferative activity against human DU145 cells after 96 hrs by sulforhodamine B assay; assay type: functional, cell-based; conditions: DU-145, 96 h
PC-3 [2] = assay: Antiproliferative activity against human PC3 cells after 96 hrs by sulforhodamine B assay; assay type: functional, cell-based; conditions: PC-3, 96 h
Bos taurus [3] = organism: Bos taurus; assay: Inhibition of bovine brain tubulin polymerization after 15 mins by spectrophotometric analysis
How it was run: (§1)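 Bovine brain tubulin (>97% pure, 0.4 mg per assay) mixed with compound at 5, 10 or 20 µM, with 5% DMSO as vehicle control. Buffer: 80 mM PIPES, 2.0 mM MgCl2, 0.5 mM EGTA, 1 mM GTP, pH 6.9. Polymerization followed at 37 °C as absorbance at 340 nm, read every minute for 15 min.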

[4] = Antiproliferative activity against human WM164 cells after 48 hrs by sulforhodamine B assay; assay type: functional, cell-based; conditions: WM164, 48 h
A-375 = assay: Antiproliferative activity against human A375 cells after 48 hrs by sulforhodamine B assay; assay type: functional, cell-based; conditions: A-375, 48 h
PPC-1 = assay: Antiproliferative activity against human PPC1 cells after 96 hrs by sulforhodamine B assay; assay type: functional, cell-based; conditions: PPC-1, 96 h
LNCaP = assay: Antiproliferative activity against human LNCAP cells after 96 hrs by sulforhodamine B assay; assay type: functional, cell-based
DU-145 [5] = assay: Antiproliferative activity against human paclitaxel-resistant DU145 cells by sulforhodamine B assay; assay type: functional, cell-based
How it was run: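 Prostate cancer cells grown in RPMI 1640 with 10% FBS at 37 °C, 5% CO2. Seeded at 1000–5000 cells/well depending on growth rate and exposed to a concentration series for 96 h, in three to five replicates. Cells fixed with 10% TCA and stained with 0.4% SRB, absorbance read at 540 nm.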

Bos taurus [6] = organism: Bos taurus; assay: Inhibition of bovine brain tubulin polymerization at 10 to 20 uM after 15 mins by spectrophotometric analysis; how it was run: as §1
PC-3 [7] = assay: Resistance index, ratio of IC50 for human paclitaxel-resistant PC3 cells to IC50 for human PC3 cells; assay type: functional
How it was run: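 Ratio of SRB-assay IC50 values, paclitaxel-resistant PC-3-TxR over parental PC-3. Both lines grown in RPMI 1640 with 10% FBS and treated for 96 h, in three to five replicates. IC50 taken from absorbance at 540 nm by nonlinear regression.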

MDA-MB-435 [8] = assay: Antiproliferative activity against human MDA-MB-435 cells expressing LCC6MDR1 by sulforhodamine B assay; assay type: functional, cell-based
PC-3 [9] = assay: Antiproliferative activity against human paclitaxel-resistant PC3 cells by sulforhodamine B assay; assay type: functional, cell-based
How it was run: (§2)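 Prostate cancer cells grown in RPMI 1640 with 10% FBS at 37 °C, 5% CO2. Cells (1000–5000/well, by growth rate) were exposed to a range of concentrations for 96 h, in three to five replicates. Growth was read by SRB: TCA fixation, 0.4% SRB stain, absorbance at 540 nm.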

PC-3 [10] = assay: Antiproliferative activity against human PC3 cells by sulforhodamine B assay; assay type: functional, cell-based; how it was run: as §2
MDA-MB-435 [11] = assay: Resistance index, ratio of IC50 for human MDA-MB-435 cells expressing LCC6MDR1 to IC50 for human MDA-MB-435 cells; assay type: functional
MDA-MB-435 [12] = assay: Antiproliferative activity against human MDA-MB-435 cells by sulforhodamine B assay; assay type: functional, cell-based
DU-145 [13] = assay: Antiproliferative activity against human DU145 cells by sulforhodamine B assay; assay type: functional, cell-based
DU-145 [14] = assay: Resistance index, ratio of IC50 for human paclitaxel-resistant DU145 cells to IC50 for human DU145 cells; assay type: functional
How it was run: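 Ratio of SRB-assay IC50 values, paclitaxel-resistant DU145-TxR over parental DU145. Both lines grown in RPMI 1640 with 10% FBS and exposed to the compound for 96 h, in three to five replicates. Absorbance read at 540 nm after TCA fixation and SRB staining.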

Liver [15] = assay: Metabolic stability of the compound in dog liver microsomes at […] up to 90 mins by LC-MS analysis; assay type: ADME, Canis lupus familiaris, Microsome
How it was run: (§3)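 Aliquots were drawn at 5, 10, 20, 30, 60 and 90 min and quenched in acetonitrile containing internal standard. After centrifugation, supernatants were measured by LC-MS/MS to follow parent loss and derive half-life.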

Liver microsomes [16] = assay: Metabolic stability of the compound in human liver microsomes at 0.5 uM up to 90 mins by LC-MS analysis; assay type: ADME, Microsome
Liver [17] = assay: Half life in mouse liver microsomes at […] by LC-MS analysis; assay type: ADME, Microsome; how it was run: as §3
Liver microsomes [18] = assay: Metabolic stability of the compound in human liver microsomes at […] up to 90 mins by LC-MS analysis; assay type: ADME, Microsome; how it was run: as §3
Liver microsomes [19] = assay: Half life in rat liver microsomes at […] by LC-MS analysis; assay type: ADME, Microsome; how it was run: as §3

Row | SMILES | IC50 (DU-145 [1]) | IC50 (PC-3 [2]) | inhibition (Bos taurus [3]) | IC50 [4] | IC50 (A-375) | IC50 (PPC-1) | IC50 (LNCaP) | also measured
1 | COc1cc(C(=O)c2nc3ccccc3o2)cc(OC)c1OC | > 10 µM | > 10 µM | Dose-dependent effect | > 10 µM | > 10 µM | > 10 µM | > 10 µM | –
2 | COc1cc(C(=O)c2cn(Cc3ccccc3)c(-c3ccc(C)cc3)n2)cc(OC)c1OC | 1.5 µM | 0.47 µM | Dose-dependent effect | 1.17 µM | 1.06 µM | 0.78 µM | 0.68 µM | –
3 | COc1cc(C(=O)c2cc3ccc(F)cc3[nH]2)cc(OC)c1OC | > 10 µM | > 10 µM | Dose-dependent effect | > 10 µM | > 10 µM | > 10 µM | > 10 µM | –
4 | COc1cc(C(=O)c2c[nH]c(-c3ccc(Br)cc3)n2)cc(OC)c1OC | 0.05 µM | 0.04 µM | Dose-dependent effect | 0.04 µM | 0.03 µM | 0.03 µM | 0.03 µM | IC50 (DU-145 [5]): 0.054 µM; inhibition (Bos taurus [6]): Active; Ratio IC50 (PC-3 [7]): 0.9; IC50 (MDA-MB-435 [8]): 0.079 µM; IC50 (PC-3 [9]): 0.016 µM; IC50 (PC-3 [10]): 0.018 µM; Ratio IC50 (MDA-MB-435 [11]): 0.9; IC50 (MDA-MB-435 [12]): 0.086 µM; IC50 (DU-145 [13]): 0.049 µM; Ratio IC50 (DU-145 [14]): 1.1
5 | COc1ccc2cc(C(=O)c3cc(OC)c(OC)c(OC)c3)n(S(=O)(=O)c3ccccc3)c2c1 | > 10 µM | 2.66 µM | Dose-dependent effect | > 10 µM | 8.22 µM | 1.05 µM | > 10 µM | –
6 | COc1cc(C(=O)c2nc3ccccc3s2)cc(OC)c1OC | > 10 µM | > 10 µM | Dose-dependent effect | > 10 µM | > 10 µM | > 10 µM | > 10 µM | –
7 | COc1ccc(S(=O)(=O)n2cc(C(=O)c3ccc(F)cc3)nc2-c2ccc(N(C)C)cc2)cc1 | 0.13 µM | 0.04 µM | Dose-dependent effect | 0.1 µM | 0.1 µM | 0.06 µM | 0.07 µM | –
8 | COc1ccc2cc(C(=O)c3cc(OC)c(OC)c(OC)c3)[nH]c2c1 | > 10 µM | > 10 µM | Dose-dependent effect | > 10 µM | > 10 µM | > 10 µM | > 10 µM | –
9 | COc1cc(C(=O)c2c[nH]c(-c3ccc(Cl)cc3)n2)cc(OC)c1O | 1 µM | 0.3 µM | Dose-dependent effect | 0.5 µM | 0.68 µM | 0.58 µM | 0.55 µM | –
10 | COc1cc(C(=O)c2cc3ccc(Cl)cc3[nH]2)cc(OC)c1OC | > 10 µM | > 10 µM | Dose-dependent effect | > 10 µM | > 10 µM | > 10 µM | > 10 µM | –
11 | COc1ccc2[nH]c(C(=O)c3cc(OC)c(OC)c(OC)c3)cc2c1 | 0.08 µM | 0.04 µM | Dose-dependent effect | 0.04 µM | 0.03 µM | 0.05 µM | 0.05 µM | –
12 | COc1cc(C(=O)c2cc3ccc(F)cc3n2S(=O)(=O)c2ccccc2)cc(OC)c1OC | > 10 µM | > 10 µM | Dose-dependent effect | > 10 µM | > 10 µM | > 10 µM | > 10 µM | –
13 | COc1cc(C(=O)c2c[nH]c(-c3ccc(C)cc3)n2)cc(OC)c1O | 0.17 µM | 0.13 µM | Dose-dependent effect | 0.12 µM | 0.11 µM | 0.11 µM | 0.13 µM | –
14 | COc1cc(C(=O)c2cc3ccc(F)cc3n2C)cc(OC)c1OC | > 10 µM | > 10 µM | Dose-dependent effect | 7.5 µM | 5.87 µM | 8.3 µM | 1.05 µM | –
15 | COc1cc(C(O)(c2nc3ccccc3s2)c2nc3ccccc3s2)cc(OC)c1OC | > 10 µM | > 10 µM | Dose-dependent effect | > 10 µM | > 10 µM | > 10 µM | > 10 µM | –
16 | COc1ccc(-c2nc(C(=O)c3ccc(F)cc3)cn2C)cc1 | > 10 µM | > 10 µM | Dose-dependent effect | > 10 µM | > 10 µM | > 10 µM | > 10 µM | –
17 | COc1cc(C(=O)c2c[nH]c(-c3ccc4[nH]c(C(=O)c5cc(OC)c(OC)c(OC)c5)cc4c3)n2)cc(OC)c1OC | 5.92 µM | 2.63 µM | Dose-dependent effect | 1.7 µM | 1.8 µM | 4.58 µM | 1.07 µM | –
18 | COc1cc(C(=O)c2nc3ccccc3[nH]2)cc(OC)c1OC | > 10 µM | > 10 µM | Dose-dependent effect | > 10 µM | > 10 µM | > 10 µM | > 10 µM | –
19 | COc1cc(C(=O)c2cc3ccc(C)cc3[nH]2)cc(OC)c1OC | > 10 µM | > 10 µM | Dose-dependent effect | > 10 µM | > 10 µM | > 10 µM | > 10 µM | –
20 | COc1cc(C(=O)c2cc3cc(F)ccc3[nH]2)cc(OC)c1OC | 3.42 µM | 9.16 µM | Dose-dependent effect | 2.26 µM | 2.21 µM | 1 µM | 8.63 µM | –
21 | CC(=O)O[C@H]1C(=O)[C@@]2(C)[C@H]([C@H](OC(=O)c3ccccc3)[C@]3(O)C[C@H](OC(=O)[C@H](O)[C@@H](NC(=O)c4ccccc4)c4ccccc4)C(C)=C1C3(C)C)[C@]1(OC(C)=O)CO[C@@H]1C[C@@H]2O [PACLITAXEL] | – | – | – | – | – | – | – | IC50 (DU-145 [5]): > 3 µM; IC50 (PC-3 [9]): 0.188 µM; IC50 (PC-3 [10]): 0.00043 µM
22 | COc1cc(C(=O)c2cc3ccc(Cl)cc3n2Cc2ccccc2)cc(OC)c1OC | > 10 µM | > 10 µM | Dose-dependent effect | > 10 µM | > 10 µM | > 10 µM | > 10 µM | –
23 | COc1cc(C(=O)c2cc3cc(Cl)ccc3[nH]2)cc(OC)c1OC | > 10 µM | > 10 µM | Dose-dependent effect | 2.16 µM | 1.47 µM | > 10 µM | > 10 µM | –
24 | COc1cc(C(=O)c2cn(C)c(-c3ccc(C)cc3)n2)cc(OC)c1OC | 0.03 µM | 0.04 µM | Dose-dependent effect | 0.04 µM | 0.03 µM | 0.03 µM | 0.03 µM | Stability (Liver [15]): Stable; IC50 (DU-145 [5]): 0.052 µM; Stability (Liver microsomes [16]): Stable; t1/2 (Liver [17]): 5 min; Ratio IC50 (PC-3 [7]): 0.9; IC50 (MDA-MB-435 [8]): 0.067 µM; IC50 (PC-3 [9]): 0.019 µM; IC50 (PC-3 [10]): 0.021 µM; Ratio IC50 (MDA-MB-435 [11]): 0.8; Stability (Liver microsomes [18]): Stable; IC50 (MDA-MB-435 [12]): 0.083 µM; Ratio IC50 (DU-145 [14]): 1; t1/2 (Liver microsomes [19]): 10 min
25 | COc1cc(C(=O)c2cc3ccc(Cl)cc3n2C)cc(OC)c1OC | > 10 µM | 3.76 µM | Dose-dependent effect | 8.08 µM | 6.65 µM | 4.33 µM | 1.04 µM | –
